Source: PubChem BioAssay AID720543 (The Scripps Research Institute Molecular Screening Center, 2013)
Among all 370,000 compounds or so, about 2,000 (0.54%) were called active. Shown is part of a subset that was picked to be rich in actives. Values without a mark were called inactive.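 Rule for the calls: active = inhibition exceeding the mean over every tested compound plus 3 SD (cut at about 30% in these data); inactive = the rest.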

What follows are compounds tested against (Lyso)-N-acylphosphatidylethanolamine lipase (Mus musculus) (UniProt Q8VD66) (assay: mouse ABHD4 hydrolase activity blockers – biochemical, fluorescence polarization, primary screen (AID 720543;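 note: 0% = plate median of compound wells and 100% = S159A mutant with DMSO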)). Details: purified mABHD4, FP-Rh probe fluorescence polarization; at 8.92 µM; stronger effect = higher value.
Summary of the method: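 Assay system: mABHD4 protein; medium: HEPES pH 7.0, NaCl, Pluronic buffer; dosing: 8.92 µM, single dose; schedule: 45 min + 60 min at 25 °C; signal: FP readout, ex 525 nm / em 598 nm; read-out: normalized percent inhibition of probe labeling; repeats: single replicate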

Chain of (Lyso)-N-acylphosphatidylethanolamine lipase (Mus musculus) (Q8VD66 whole entry, looked up): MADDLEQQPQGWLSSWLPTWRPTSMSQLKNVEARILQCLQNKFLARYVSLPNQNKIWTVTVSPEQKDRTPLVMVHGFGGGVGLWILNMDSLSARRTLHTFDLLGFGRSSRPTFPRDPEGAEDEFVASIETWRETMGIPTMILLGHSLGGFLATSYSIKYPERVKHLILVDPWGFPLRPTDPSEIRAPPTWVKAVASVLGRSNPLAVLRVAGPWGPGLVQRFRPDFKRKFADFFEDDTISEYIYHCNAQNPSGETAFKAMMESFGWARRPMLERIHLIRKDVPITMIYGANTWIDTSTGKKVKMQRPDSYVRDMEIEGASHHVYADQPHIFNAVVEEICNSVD

| Structure (SMILES) | inhibition |
| --- | --- |
| Cc1cc2nc3c(=O)n(Cc4ccccc4)c(=O)[nH]c3nc2cc1N | 56.4% (active) |
| CN(C(=O)COc1ncnc2c1cnn2-c1ccccc1)C1CCCCC1 | -16.6% |
| COC(=O)[C@]12C[C@H](CC(=O)NCCCCc3ccccc3)C(=O)N(Cc3ccc4c(c3)OCO4)C1=C[C@H](C(C)(C)C)O[C@@H]2C | 0.01% |
| COc1ccc(C(C#N)Nc2ccc(C)cc2)cc1 (configuration not stated) | 0.68% |
| COc1ccccc1-c1n[nH]nc1C1=CC(=O)CC(C)(C)C1 | -5.54% |
| Brc1ccccc1C1Nc2cccc3cccc(c23)N1 | 45.1% (active) |
| O=C(COc1ccc(-c2ccccc2)cc1)NN=C1CCCC1 | 0.58% |
| CCCc1ccc(C(O)c2ncc(-c3cccc(OC)c3)[nH]2)cc1 (configuration not stated) | -9.64% |
| CN1c2ccc(C=O)c3c(C=O)ccc(c23)N(C)C1(C)C | 64.5% (active) |
| NC(=O)COc1ccc(/C=N/NC(=O)C2CCCN2S(=O)(=O)c2ccc(Cl)cc2)cc1 (configuration not stated) | -2.8% |
| C[C@@H]1CN([C@@H](C)CO)C(=O)c2cccc(NC(=O)Nc3cccc4ccccc34)c2O[C@H]1CN(C)S(=O)(=O)c1ccccc1F | -0.79% |
| COC(=O)[C@]12C[C@H](CC(=O)NCc3ccccc3)C(=O)N(CCc3ccc(OC)c(OC)c3)C1=C[C@H](C(C)(C)C)O[C@@H]2C | 4.6% |
| NC(=O)CCC(NS(=O)(=O)c1ccc(Cl)cc1)C(=O)NCc1ccccc1Cl (configuration not stated) | 1.64% |
| CCCN1C(=O)c2[nH]nc(-c3ccccc3)c2C1c1ccccc1 (configuration not stated) | -7.15% |
| CCCCC(=O)N[C@@H]1CC[C@@]23CCCN2C(=O)CCC[C@H]3[C@H]1C | 3.19% |
| CCOC(=O)[C@H]1[C@H]2COc3ccc(Cl)cc3[C@@H]2N2C(=O)c3cc(C)ccc3NC(=O)[C@@]12C | 2.18% |
| Clc1ccc(-n2c(SC/C=C/c3ccccc3)nnc2-c2ccco2)cc1 | -10.5% |
| O=C(NCCCc1ccccc1)[C@H](Cc1ccccc1)NC1(C(=O)NCCc2c[nH]c3ccccc23)CCC1 | -14.2% |
| O=C(CSc1nnc(-c2ccccn2)n1-c1ccc(Cl)cc1)Nc1ccccc1-c1ccccc1 | -9.15% |
| CC(C)C[C@H](NC(=O)CC1CCCC1)C(=O)N1CCC[C@H]1C(=O)NCc1ccccc1 | 0.46% |
| Cc1nccc(-c2ccc(-n3c(C)ccc3C)cc2)n1 | -7.18% |

| Structure (SMILES) | inhibition |
| --- | --- |
| COc1cccc(/C=N/Nc2ccc(S(=O)(=O)Nc3ccccc3C(=O)O)cc2[N+](=O)[O-])c1O | 70.3% (active) |
| Cc1cccc(N2CCN(c3ccc(NC(=O)/C=C\C(=O)O)cc3)CC2)c1 | 38.7% (active) |
| CC(=O)Nc1ccc(S(=O)(=O)NC(C)C(=O)OCC(=O)NC2CCCC2)cc1 (configuration not stated) | -2.25% |
| Cc1ccccc1NC(=O)C1CCN(c2ncccn2)CC1 | -7.6% |
| Cc1ccc(S(=O)(=O)N(C)C)cc1NC(=O)c1n[nH]c(=O)c2ccccc12 | -9.11% |
| CCCCN1C(=O)/C(=C2/C=CC=CN2C)SC1=S | 4.21% |
| Cc1ccc(S(=O)(=O)N2CCC(C(=O)N[C@@H](C)C(=O)NCc3ccco3)CC2)cc1 | -2.84% |
| CC(C)c1ccc(NC(=S)NC2CC3C=CC2C3)cc1 (configuration not stated) | -0.07% |
| COc1ccc(C(=O)CSc2nnc(-c3cnccn3)n2-c2ccc(C)cc2)cc1 | -7.18% |
| COCCn1c(N)c(NCc2ccccc2)c(=O)[nH]c1=O | 7.29% |
| COc1ccc(Br)cc1CN(C)CC(=O)Nc1cc(Cl)cc(Cl)c1 | 6.47% |
| COC(=O)[C@]12C[C@H](CC(=O)NCc3ccccc3)C(=O)N(Cc3ccccc3)C1=C[C@H](COCc1ccccc1)O[C@@H]2C | -5.73% |
| CCOc1cc(/C=C2/N=C(c3ccc(C(C)(C)C)cc3)OC2=O)cc(Cl)c1OS(C)(=O)=O | 37.3% (active) |
| COC(CNC(=O)[C@H](Cc1ccccc1)NC1(C(=O)NC2CCCCC2)CCCCC1)OC | 3.57% |
| CCOC(=O)C1(Cc2ccccc2)CCN(Cc2cn(C(C)=O)c3ccccc23)CC1 | -1.19% |
| COc1ccccc1C1=Nc2cccc3cccc(c23)N1 | 56.6% (active) |
| CC12C(=O)N(n3cnnc3)C(=O)C1C1C=CC2C1 (configuration not stated) | -1.34% |
| O=c1ccc2c(-c3ccccc3S(=O)(=O)O)c3ccc(O)c(O)c3oc-2c1O | 34% (active) |
| Oc1ccc(CNc2ccccc2O)cc1 | 37.8% (active) |
| CC1CCCCN1C(=O)Cn1c(=O)oc2cc(S(=O)(=O)N3CCCCC3)ccc21 (configuration not stated) | 8.03% |
| C=C(C)C1CC23C(=O)C4(C(=O)c5ccccc5)C[C@@]5(C)CCC(CC2C1(C)C)(C4=O)C35OC (some centres not stated) | -1.09% |
